Test: MAD study: safety and tolerability
Assay type: in vivo, human
Settings: for Abdominal pain TEAE, events / Abdominal pain TEAE, participants / Alanine aminotransferase increased TEAE, events / Alanine aminotransferase increased TEAE, participants / Any event TEAE, events / Any event TEAE, participants / Constipation TEAE, events / Constipation TEAE, participants / Diarrhea TEAE, events / Diarrhea TEAE, participants / Dry skin TEAE, events / Dry skin TEAE, participants / Dysgeusia TEAE, events / Dysgeusia TEAE, participants / Gastrointestinal disorders TEAE, events / Gastrointestinal disorders TEAE, participants / General disorders and administration site conditions TEAE, events / General disorders and administration site conditions TEAE, participants / Headache TEAE, events / Headache TEAE, participants / Injury, poisoning, and procedural complications TEAE, events / Injury, poisoning, and procedural complications TEAE, participants / Investigations TEAE, events / Investigations TEAE, participants / Medical device site reaction TEAE, events / Medical device site reaction TEAE, participants / Musculoskeletal and connective tissue disorders TEAE, events / Musculoskeletal and connective tissue disorders TEAE, participants / Nasal dryness TEAE, events / Nasal dryness TEAE, participants / Neck pain TEAE, events / Neck pain TEAE, participants / Nervous system disorders TEAE, events / Nervous system disorders TEAE, participants / Oropharyngeal pain TEAE, events / Oropharyngeal pain TEAE, participants / Reproductive system and breast disorders TEAE, events / Reproductive system and breast disorders TEAE, participants / Respiratory, thoracic, and mediastinal disorders TEAE, events / Respiratory, thoracic, and mediastinal disorders TEAE, participants / Skin and subcutaneous tissue disorders TEAE, events / Skin and subcutaneous tissue disorders TEAE, participants / Sneezing TEAE, events / Sneezing TEAE, participants / Testicular mass TEAE, events / Testicular mass TEAE, participants / Wound TEAE, events / Wound TEAE, participants: N = 8
In short: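 Healthy males aged 18–55 with BMI 18–30 kg/m² were followed through dosing and a 6–8-day follow-up. Checks: physical examination, clinical laboratory tests, vital signs and 12-lead ECG, with adverse events coded in MedDRA. Events of special interest: ALT ≥2×ULN, QTcF ≥500 ms, Grade ≥2 photosensitivity, symptomatic overdose. Treatment-emergent events were summarised descriptively by organ class, preferred term and dose level for all exposed participants.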

CN1C(=O)c2cccc(OC(F)F)c2[C@H]2C[C@@H]1c1nc3ccc(-c4cnc(C5(N)CCC5)nc4)cc3n12 [Balinatunfib]
2 (25.0) n (%): Any event TEAE, participants (MAD 100 mg BID) | Respiratory, thoracic, and mediastinal disorders TEAE, participants (MAD 100 mg BID) | Diarrhea TEAE, participants (MAD 100 mg QD) | Gastrointestinal disorders TEAE, participants (MAD 100 mg QD)
1 (12.5) n (%): Oropharyngeal pain TEAE, participants (MAD 100 mg BID) | Reproductive system and breast disorders TEAE, participants (MAD 100 mg BID) | Sneezing TEAE, participants (MAD 100 mg BID) | Testicular mass TEAE, participants (MAD 100 mg BID) | Abdominal pain TEAE, participants (MAD 100 mg QD) | Headache TEAE, participants (MAD 100 mg QD) | Injury, poisoning, and procedural complications TEAE, participants (MAD 100 mg QD) | Musculoskeletal and connective tissue disorders TEAE, participants (MAD 100 mg QD) | Neck pain TEAE, participants (MAD 100 mg QD) | Nervous system disorders TEAE, participants (MAD 100 mg QD) | Wound TEAE, participants (MAD 100 mg QD)
0: Abdominal pain TEAE, events (MAD 100 mg BID) | Alanine aminotransferase increased TEAE, events (MAD 100 mg BID) | Constipation TEAE, events (MAD 100 mg BID) | Diarrhea TEAE, events (MAD 100 mg BID) | Dry skin TEAE, events (MAD 100 mg BID) | Dysgeusia TEAE, events (MAD 100 mg BID) | Gastrointestinal disorders TEAE, events (MAD 100 mg BID) | General disorders and administration site conditions TEAE, events (MAD 100 mg BID) | Headache TEAE, events (MAD 100 mg BID) | Injury, poisoning, and procedural complications TEAE, events (MAD 100 mg BID) | Investigations TEAE, events (MAD 100 mg BID) | Medical device site reaction TEAE, events (MAD 100 mg BID) | Musculoskeletal and connective tissue disorders TEAE, events (MAD 100 mg BID) | Nasal dryness TEAE, events (MAD 100 mg BID) | Neck pain TEAE, events (MAD 100 mg BID) | Nervous system disorders TEAE, events (MAD 100 mg BID) | Skin and subcutaneous tissue disorders TEAE, events (MAD 100 mg BID) | Wound TEAE, events (MAD 100 mg BID) | Constipation TEAE, events (MAD 100 mg QD) | Dry skin TEAE, events (MAD 100 mg QD) | Dysgeusia TEAE, events (MAD 100 mg QD) | General disorders and administration site conditions TEAE, events (MAD 100 mg QD) | Medical device site reaction TEAE, events (MAD 100 mg QD) | Nasal dryness TEAE, events (MAD 100 mg QD) | Oropharyngeal pain TEAE, events (MAD 100 mg QD) | Reproductive system and breast disorders TEAE, events (MAD 100 mg QD) | Respiratory, thoracic, and mediastinal disorders TEAE, events (MAD 100 mg QD) | Skin and subcutaneous tissue disorders TEAE, events (MAD 100 mg QD) | Sneezing TEAE, events (MAD 100 mg QD) | Testicular mass TEAE, events (MAD 100 mg QD) | Abdominal pain TEAE, events (MAD 200 mg BID)
0 n (%): Abdominal pain TEAE, participants (MAD 100 mg BID) | Alanine aminotransferase increased TEAE, participants (MAD 100 mg BID) | Constipation TEAE, participants (MAD 100 mg BID) | Diarrhea TEAE, participants (MAD 100 mg BID) | Dry skin TEAE, participants (MAD 100 mg BID) | Dysgeusia TEAE, participants (MAD 100 mg BID) | Gastrointestinal disorders TEAE, participants (MAD 100 mg BID) | General disorders and administration site conditions TEAE, participants (MAD 100 mg BID) | Headache TEAE, participants (MAD 100 mg BID) | Injury, poisoning, and procedural complications TEAE, participants (MAD 100 mg BID) | Investigations TEAE, participants (MAD 100 mg BID) | Medical device site reaction TEAE, participants (MAD 100 mg BID) | Musculoskeletal and connective tissue disorders TEAE, participants (MAD 100 mg BID) | Nasal dryness TEAE, participants (MAD 100 mg BID) | Neck pain TEAE, participants (MAD 100 mg BID) | Nervous system disorders TEAE, participants (MAD 100 mg BID) | Skin and subcutaneous tissue disorders TEAE, participants (MAD 100 mg BID) | Wound TEAE, participants (MAD 100 mg BID) | Constipation TEAE, participants (MAD 100 mg QD) | Dry skin TEAE, participants (MAD 100 mg QD) | Dysgeusia TEAE, participants (MAD 100 mg QD) | General disorders and administration site conditions TEAE, participants (MAD 100 mg QD) | Medical device site reaction TEAE, participants (MAD 100 mg QD) | Nasal dryness TEAE, participants (MAD 100 mg QD) | Oropharyngeal pain TEAE, participants (MAD 100 mg QD) | Reproductive system and breast disorders TEAE, participants (MAD 100 mg QD) | Respiratory, thoracic, and mediastinal disorders TEAE, participants (MAD 100 mg QD) | Skin and subcutaneous tissue disorders TEAE, participants (MAD 100 mg QD) | Sneezing TEAE, participants (MAD 100 mg QD) | Testicular mass TEAE, participants (MAD 100 mg QD) | Abdominal pain TEAE, participants (MAD 200 mg BID)
4 (50.0) n (%): Any event TEAE, participants (MAD 100 mg QD)
2: Respiratory, thoracic, and mediastinal disorders TEAE, events (MAD 100 mg BID) | Diarrhea TEAE, events (MAD 100 mg QD)
No participants: Grade ≥ 3 TEAE, treatment-emergent SAEs, TEAEs leading to discontinuation (MAD)
3: Any event TEAE, events (MAD 100 mg BID) | Alanine aminotransferase increased TEAE, events (MAD 100 mg QD) | Gastrointestinal disorders TEAE, events (MAD 100 mg QD) | Investigations TEAE, events (MAD 100 mg QD)
9: Any event TEAE, events (MAD 100 mg QD)
3 (37.5) n (%): Alanine aminotransferase increased TEAE, participants (MAD 100 mg QD) | Investigations TEAE, participants (MAD 100 mg QD)
1: Oropharyngeal pain TEAE, events (MAD 100 mg BID) | Reproductive system and breast disorders TEAE, events (MAD 100 mg BID) | Sneezing TEAE, events (MAD 100 mg BID) | Testicular mass TEAE, events (MAD 100 mg BID) | Abdominal pain TEAE, events (MAD 100 mg QD) | Headache TEAE, events (MAD 100 mg QD) | Injury, poisoning, and procedural complications TEAE, events (MAD 100 mg QD) | Musculoskeletal and connective tissue disorders TEAE, events (MAD 100 mg QD) | Neck pain TEAE, events (MAD 100 mg QD) | Nervous system disorders TEAE, events (MAD 100 mg QD) | Wound TEAE, events (MAD 100 mg QD)

Source: article PMC12166256 (Clinical Pharmacology and Therapeutics, 2025)
